Measured values: ChEMBL document CHEMBL3856282, “Design and synthesis of purine analogues as highly specific ligands for FcyB, a ubiquitous fungal nucleobase transporter” (Bioorg Med Chem, 2016)
Calls of active or inactive are those of the source. The calls are words filed in the database; no cut-off is given here.

Tests used:
[1] = test system: Aspergillus nidulans; assay: Inhibition of Aspergillus nidulans FcyB expressed in germinating conidiospores of UapA, UapC, AzgA, FurD, FurA, FcyB, CntA transporter deficient Aspergillus nidulans assessed as suppression of [2,8 3H]-hypoxanthine uptake at 0.5 mM after 1 min by scintillation counting method
How it was run: (§1)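 Competition uptake in germinating conidiospores of a Δ7 strain carrying single-copy fcyB driven by the uapA promoter, selected by pabA1 complementation. 0.5 μM ³H-substrate (adenine for line 1, hypoxanthine for line 3) was added together with a 1000-fold excess (500 μM) of analogue. Uptake was stopped after 1 min by freezing, immediate centrifugation and washing. Three experiments, each in triplicate.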

[2] = test system: Aspergillus nidulans; assay: Inhibition of Aspergillus nidulans FcyB expressed in germinating conidiospores of UapA, UapC, AzgA, FurD, FurA, FcyB, CntA transporter deficient Aspergillus nidulans assessed as [2,8 3H]-adenine uptake at 0.5 mM after 1 min by scintillation counting method relative to control; set-up: scale not given: the % may be the effect or the level left; how it was run: as §1
[3] = Inhibition of Aspergillus nidulans FcyB expressed in germinating conidiospores of UapA, UapC, AzgA, FurD, FurA, FcyB, CntA transporter deficient Aspergillus nidulans assessed as suppression of [2,8 3H]-adenine uptake after 1 min by scintillation counting method
How it was run: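 In germinating conidiospores of a Δ7 strain expressing only FcyB (uapA promoter), 0.5 μM ³H-adenine uptake was measured over 1 min against varying analogue concentrations. Ki was derived from IC50 by Cheng–Prusoff, Ki = IC50/(1+[S]/Km), with [S] as the fixed radiolabelled substrate concentration. Values are averages of at least three independent experiments with three replicates per concentration point.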

inhibition [1] | Activity [2] | Ki [3] | SMILES
Active | < 10% | 38 µM | CN1CCN(c2nccc3c2ncn3C2CCCC2)CC1
Active | < 10% | 5 µM | CC(C)n1cnc2c(NCc3ccccc3)nccc21
Active | < 10% | 72 µM | CC(C)n1cnc2c(NCCN(C)C)nccc21
Active | < 10% | 21 µM | c1ccc(CNc2nccc3c2ncn3C2CCCC2)cc1
Active | < 10% | 95 µM | CN(C)CCNc1nccc2c1ncn2C1CCCC1
Active | < 10% | 18 µM | Nc1nccc2c1ncn2C1CCCC1
